“And” between values parts separate entries of the source, which are not always exact repeats. Equal values may be shown once.
Tests used:
Format in all cases: functional, cell-based
[1] = target: T1, Solute carrier family 22 member 2 (Rattus norvegicus, UniProt Q9R0W2); test: TP_TRANSPORTER: inhibition of TEA uptake (in the presence of bicarbonate) (TEA: 20 uM) in OCT2-expressing HEK293 cells
T1 sequence (Q9R0W2 whole entry): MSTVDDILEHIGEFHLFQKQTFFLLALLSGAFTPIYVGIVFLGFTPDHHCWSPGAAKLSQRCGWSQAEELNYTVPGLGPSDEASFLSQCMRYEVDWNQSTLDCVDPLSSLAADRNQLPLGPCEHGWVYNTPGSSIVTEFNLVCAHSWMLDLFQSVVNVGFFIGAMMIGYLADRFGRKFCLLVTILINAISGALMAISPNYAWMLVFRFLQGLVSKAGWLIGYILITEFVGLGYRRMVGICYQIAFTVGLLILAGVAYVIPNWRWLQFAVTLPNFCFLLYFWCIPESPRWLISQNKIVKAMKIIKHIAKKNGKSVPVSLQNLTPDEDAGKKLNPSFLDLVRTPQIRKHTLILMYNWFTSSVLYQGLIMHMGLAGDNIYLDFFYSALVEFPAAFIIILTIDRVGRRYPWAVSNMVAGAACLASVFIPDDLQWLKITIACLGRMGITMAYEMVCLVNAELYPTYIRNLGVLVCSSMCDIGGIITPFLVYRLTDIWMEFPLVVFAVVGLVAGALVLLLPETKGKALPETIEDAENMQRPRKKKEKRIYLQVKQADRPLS
Summary of the method: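 Stably rOCT1- or rOCT2-transfected HEK 293 cells suspended in bicarbonate (25 mM) Krebs-Henseleit buffer, pH 7.4 set by 95% O2/5% CO2 bubbling, 25°C. […] Percent of uninhibited control; IC50 mean ± S.E.M. of 3–6 experiments.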

[2] = target: T1, Solute carrier family 22 member 2; test: TP_TRANSPORTER: inhibition of TEA uptake (in the absence of bicarbonate) (TEA: 20 uM) in OCT2-expressing HEK293 cells
Summary of the method: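 Uptake in rOCT1- or rOCT2-expressing stably transfected HEK 293 cells, run in bicarbonate-free Cross-Taggart phosphate buffer, pH 7.4, 25°C. 20 μM [14C]TEA final, 3 s incubation across inhibitor concentrations; ice-cold stopping buffer, centrifugation, washes, scintillation counting. Expressed relative to control uptake without inhibitor; IC50 mean ± S.E.M. of 3–6 experiments.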

[3] = target: T2, Solute carrier family 22 member 1 (Rattus norvegicus, UniProt Q63089); test: TP_TRANSPORTER: inhibition of TEA uptake (in the presence of bicarbonate) (TEA: 20 uM) in OCT1-expressing HEK293 cells
T2 sequence (Q63089 whole entry): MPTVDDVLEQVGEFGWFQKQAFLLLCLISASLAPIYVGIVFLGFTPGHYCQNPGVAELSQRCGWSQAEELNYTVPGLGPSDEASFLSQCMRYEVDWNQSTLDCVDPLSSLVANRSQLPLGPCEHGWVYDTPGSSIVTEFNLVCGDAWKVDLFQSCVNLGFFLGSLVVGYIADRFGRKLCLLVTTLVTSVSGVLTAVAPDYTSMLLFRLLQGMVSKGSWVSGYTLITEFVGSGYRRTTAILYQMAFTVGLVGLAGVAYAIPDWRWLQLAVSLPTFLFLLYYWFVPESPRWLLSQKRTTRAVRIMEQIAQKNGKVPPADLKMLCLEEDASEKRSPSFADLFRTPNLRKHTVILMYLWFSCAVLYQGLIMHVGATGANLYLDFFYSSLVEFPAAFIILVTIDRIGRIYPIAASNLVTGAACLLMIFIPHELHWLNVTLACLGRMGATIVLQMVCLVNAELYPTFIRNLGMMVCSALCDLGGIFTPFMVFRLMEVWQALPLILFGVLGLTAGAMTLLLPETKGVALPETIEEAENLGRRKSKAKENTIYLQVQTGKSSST
Summary of the method: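 Stably rOCT1- or rOCT2-transfected HEK 293 cells suspended in bicarbonate (25 mM) Krebs-Henseleit buffer, pH 7.4 set by 95% O2/5% CO2 bubbling, 25°C.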

[4] = target: T2, Solute carrier family 22 member 1; test: TP_TRANSPORTER: inhibition of TEA uptake (in the absence of bicarbonate) (TEA: 20 uM) in OCT1-expressing HEK293 cells
Summary of the method: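 Uptake in rOCT1- or rOCT2-expressing stably transfected HEK 293 cells, run in bicarbonate-free Cross-Taggart phosphate buffer, pH 7.4, 25°C. 20 μM [14C]TEA final, 3 s incubation across inhibitor concentrations; ice-cold stopping buffer, centrifugation, washes, scintillation counting.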

[5] = target: T2, Solute carrier family 22 member 1; test: TP_TRANSPORTER: inhibition of Amantadine uptake (in the presence of bicarbonate) (Amantadine: 10 uM) in OCT1-expressing HEK293 cells
Summary of the method: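 Rat OCT1 or OCT2 stably transfected HEK 293 cells, grown to 80% confluence, detached and resuspended in KHS (25 mM bicarbonate, pH 7.4, gassed O2/CO2 95%/5%), protein 5–6 mg/ml. […] Highest cyanine863 tested 200 μM. IC50 from 3–6 experiments.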

IC50 [1] [µM]	IC50 [2] [µM]	IC50 [3] [µM]	IC50 [4] [µM]	IC50 [5]	Structure (SMILES)
210	290	500	280		NC12CC3CC(CC(C3)C1)C2 [AMANTADINE]
1	1.2	0.4	0.45	89 µM and > 200 µM	CC[n+]1c(CC2C=C(C)N=C(c3ccccc3)N2C)ccc2ccccc21 (stereo not drawn) [Cyanine-863]
90	215				CCN(CC)CCNC(=O)c1ccc(N)cc1 [PROCAINAMIDE]
13	38				C=C[C@H]1C[N@@]2CC[C@H]1C[C@H]2[C@H](O)c1ccnc2ccc(OC)cc12 [QUININE]
